The structures appear in SMILES notation.

The test system of experiment [1] is B16. Kind of experiment: Inhibition of alpha-MSH-stimulated melanogenesis in mouse B16 cells assessed as reduction in melanin production incubated for 3 days. The format is functional, cell-based. As to conditions: B16, 72 h. The gist of the method: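 B16 melanoma cells stimulated with α-MSH (100nM) and incubated with test agent for three days. Melanin released into the culture medium was quantified by sample absorbance against a synthetic melanin standard, and IC50 values were derived from inhibition of melanin formation.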

Experiment [2] has as its system B16. The experiment can be described thus: Potency index, ratio of IC50 for arbutin to IC50 for test compound for inhibition of alpha-MSH-stimulated melanogenesis in mouse B16 cells assessed as reduction in melanin production incubated for 3 days. The format is functional.

For `O=C(c1ccccc1)n1ncc2cc([N+](=O)[O-])c(Br)cc21`, in the experiment on B16 [1], the IC50 worked out at 32 µM.
Regarding `O=C(Nc1ccc(OC(F)(F)F)cc1)c1n[nH]c2ccccc12`, the IC50 with B16 [1] is 13 µM. The “Ratio IC50” value with B16 [2] is recorded as 5.
`O=C(c1ccc(Cl)cc1)n1ncc2cc([N+](=O)[O-])ccc21`: the IC50 in the experiment with B16 [1] stood at 60 µM.
In the case of `O=C(Nc1ccc(C(F)(F)F)cc1)c1n[nH]c2ccccc12`, the IC50 in the experiment on B16 [1] was found to be 15 µM. The “Ratio IC50” value with B16 [2] is 4.
In the case of `Cc1cccc(C(=O)n2ncc3cc([N+](=O)[O-])c(Br)cc32)c1`, the IC50 with B16 [1] was 28 µM.
The same measure, in the same setting: in the case of `O=C(c1ccccc1)n1ncc2cc([N+](=O)[O-])ccc21` it was 51 µM.
The same measure, in the same setting: in the case of `O=C(Nc1ccccc1O)c1n[nH]c2ccccc12` it was 21 µM.
On to `OC[C@H]1O[C@@H](Oc2ccc(O)cc2)[C@H](O)[C@@H](O)[C@@H]1O` [ARBUTIN], for which, in the experiment with B16 [1], the IC50 turned out to be 64 µM.
Turning to `O=C(Nc1ccc(Cl)cc1)c1n[nH]c2ccccc12`, the IC50 in the experiment with B16 [1] worked out at 93 µM.
With `COC(=O)c1ccc(NC(=O)c2n[nH]c3ccccc23)cc1`, the IC50 in the experiment with B16 [1] was 69 µM.
On the same count and under the same terms, in the case of `O=C(Nc1ccc(O)cc1)c1n[nH]c2ccccc12` it was 18 µM.
Consider `Cc1cccc(C(=O)n2ncc3cc([N+](=O)[O-])ccc32)c1`, for which the 50% inhibitory concentration (IC50) in the experiment with B16 [1] was determined as 77 µM.
Still for that read-out and setting: then `O=C(Nc1cccc(O)c1)c1n[nH]c2ccccc12`, with 35 µM; and `Cc1cccc(NC(=O)c2n[nH]c3ccccc23)c1`, with 15 µM.
In the case of `O=C(c1ccccc1Cl)n1ncc2cc([N+](=O)[O-])c(Br)cc21`, the 50% inhibitory concentration (IC50) in the experiment on B16 [1] was determined as 25 µM. Further, in the experiment on B16 [2], the “Ratio IC50” value amounted to 4.
Consider `O=C(Cc1cccs1)n1ncc2cc([N+](=O)[O-])ccc21`, for which the IC50 in the experiment with B16 [1] was determined as 55 µM.
Same read-out and setting: in the case of `O=C(Nc1ccccc1)c1n[nH]c2ccccc12` it was 40 µM.
In the case of `O=C(c1ccccc1Cl)n1ncc2cc([N+](=O)[O-])ccc21`, the IC50 in the experiment on B16 [1] came out at 7 µM. For the same compound, in the experiment on B16 [2], the “Ratio IC50” value is listed as 9.
As for `Cc1ccc(NC(=O)c2n[nH]c3ccccc23)cc1`, the IC50 in the experiment with B16 [1] worked out at 38 µM.
Still for that read-out and setting: in the case of `COc1ccc(NC(=O)c2n[nH]c3ccccc23)cc1` it was 20 µM.
On the same count and under the same terms, in the case of `COc1cccc(NC(=O)c2n[nH]c3ccccc23)c1` it was 36 µM.
In the case of `COc1ccccc1NC(=O)c1n[nH]c2ccccc12`, the 50% inhibitory concentration (IC50) with B16 [1] amounted to 16 µM. Besides, in the experiment on B16 [2], the “Ratio IC50” value came out at 4.

By IC50 is commonly meant the concentration needed to halve the response being measured.

Source of the values: ChEMBL document CHEMBL4385665, “Synthesis of N-arylindazole-3-carboxamide and N-benzoylindazole derivatives and their evaluation against α-MSH-stimulated melanogenesis” (Bioorg Med Chem Lett, 2019).
